Measured values from ChEMBL document CHEMBL1150371, “Design and synthesis of benzenesulfonanilides active against methicillin-resistant Staphylococcus aureus and vancomycin-resistant Enterococcus” (Bioorg Med Chem, 2008).
Values after ≈ are worked out from the molar mass of the structure shown. Active and inactive are the calls of the source. The rule behind the calls is not given here.

Legend:
Assay type in all cases: functional
[1] = tested on: Staphylococcus aureus; test: Antimicrobial activity against methicillin-resistant Staphylococcus aureus at […] by disk diffusion method
Procedure, shortened: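 Overnight nutrient-broth culture (35 °C, 12–18 h) of MRSA OM584 spread on Mueller-Hinton agar; 8-mm paper discs given 10 µL of 20 mM compound in DMSO; plates incubated at 37 °C about 20 h; inhibition zones measured and scored: −, ± (0–1 mm), +1 (1–15 mm), +2 (15–20 mm), +3 (>20 mm).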

[2] = tested on: Staphylococcus aureus; test: Antimicrobial activity against methicillin-resistant Staphylococcus aureus OM584 by microdilution method
Procedure, shortened: (§1)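 Broth microdilution MIC per Japan Society of Chemotherapy standard method. Cultures grown in sensitivity test broth at 37 °C to OD620 0.1, inoculum ≈10^5 CFU/mL. Twofold dilutions from DMSO stock, 500 to 0.2 µg/mL; 20 h, 37 °C, humid. MIC = lowest concentration clearly inhibiting growth by visual inspection; vancomycin standard; media, DMSO and water controls; at least duplicate.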

[3] = tested on: Enterococcus faecium; test: Antimicrobial activity against vancomycin-resistant Enterococcus faecium FN-1 by microdilution susceptibility test; procedure, shortened: as §1

## Cc1ccccc1NS(=O)(=O)c1ccc(NS(C)(=O)=O)cc1
[1]
  Activity: inactive

## Nc1ccc(S(=O)(=O)Nc2cc(Cl)cc(Cl)c2)cc1
[2]
  MIC: 250 µg/mL (≈ 788 µM)
[3]
  MIC: 31.3 µg/mL (≈ 98.7 µM)

## O=S(=O)(Nc1cc(Cl)c(O)c(Cl)c1)c1cc(C(F)(F)F)cc(C(F)(F)F)c1
[2]
  MIC: 125 µg/mL (≈ 275 µM)
[3]
  MIC: 62.5 µg/mL (≈ 138 µM)

## Cc1ccccc1NS(=O)(=O)c1ccc(N)cc1
[1]
  Activity: inactive

## COc1ccc(NS(=O)(=O)c2cc(C(F)(F)F)cc(C(F)(F)F)c2)cc1
[2]
  MIC: > 250 µg/mL
[3]
  MIC: 125 µg/mL (≈ 313 µM)

## Cc1ccc(NS(=O)(=O)c2ccc(C(=O)O)cc2)cc1
[1]
  Activity: inactive

## Nc1ccc(NS(=O)(=O)c2cc(C(F)(F)F)cc(C(F)(F)F)c2)cc1
[2]
  MIC: > 250 µg/mL
[3]
  MIC: > 250 µg/mL

## O=S(=O)(Nc1ccc(C(F)(F)F)cc1)c1cc(Cl)cc(Cl)c1
[2]
  MIC: 31.3 µg/mL (≈ 84.6 µM)
[3]
  MIC: 31.3 µg/mL (≈ 84.6 µM)

## Cc1cc(C)cc(NS(=O)(=O)c2ccc(C(=O)O)cc2)c1
[1]
  Activity: inactive

## Cc1cccc(NS(=O)(=O)c2ccc(NS(C)(=O)=O)cc2)c1
[1]
  Activity: inactive

## O=S(=O)(Nc1ccc(Cl)cc1)c1cc(C(F)(F)F)cc(C(F)(F)F)c1
[2]
  MIC: 31.3 µg/mL (≈ 77.5 µM)
[3]
  MIC: 62.5 µg/mL (≈ 155 µM)

## Cc1cccc(NS(=O)(=O)c2ccc([N+](=O)[O-])cc2)c1
[1]
  inhibition zone (IZ): 1 mm

## Cc1ccc(NS(=O)(=O)c2cc(C(F)(F)F)cc(C(F)(F)F)c2)cc1
[2]
  MIC: > 250 µg/mL
[3]
  MIC: > 250 µg/mL

## COc1ccc(NS(=O)(=O)c2ccc([N+](=O)[O-])cc2)cc1
[1]
  Activity: inactive

## O=[N+]([O-])c1ccc(S(=O)(=O)Nc2ccccc2)cc1
[1]
  Activity: inactive

## O=S(=O)(Nc1cc(C(F)(F)F)cc(C(F)(F)F)c1)c1cccc(Cl)c1
[2]
  MIC: 31.3 µg/mL (≈ 77.5 µM)
[3]
  MIC: 15.6 µg/mL (≈ 38.6 µM)

## COc1ccc(S(=O)(=O)Nc2cc(Cl)cc(Cl)c2)cc1
[2]
  MIC: 250 µg/mL (≈ 753 µM)
[3]
  MIC: 125 µg/mL (≈ 376 µM)

## O=S(=O)(Nc1cc(F)cc(F)c1)c1cc(Cl)cc(Cl)c1
[2]
  MIC: 31.3 µg/mL (≈ 92.6 µM)
[3]
  MIC: 7.8 µg/mL (≈ 23.1 µM)

## COc1ccc(NS(=O)(=O)c2ccc(N)cc2)cc1
[1]
  Activity: inactive

## CN(c1cc(Cl)cc(Cl)c1)S(=O)(=O)c1cc(C(F)(F)F)cc(C(F)(F)F)c1
[2]
  MIC: > 250 µg/mL
[3]
  MIC: > 250 µg/mL

## CS(=O)(=O)Nc1ccc(S(=O)(=O)Nc2cc(C(F)(F)F)cc(C(F)(F)F)c2)cc1
[1]
  inhibition zone (IZ): 0 mm

## O=S(=O)(Nc1cc(Cl)c(O)c(Cl)c1)c1cc(Cl)cc(Cl)c1
[2]
  MIC: 31.3 µg/mL (≈ 80.9 µM)
[3]
  MIC: 31.3 µg/mL (≈ 80.9 µM)

## Cc1ccc(NS(=O)(=O)c2ccc(NS(C)(=O)=O)cc2)cc1
[1]
  Activity: inactive

## Nc1ccc(S(=O)(=O)Nc2ccc(C(F)(F)F)cc2)cc1
[1]
  Activity: inactive

## Cc1ccc(NS(=O)(=O)c2ccc(N)cc2)cc1
[1]
  Activity: inactive

## O=S(=O)(Nc1ccc(Cl)cc1)c1cc(Cl)cc(Cl)c1
[2]
  MIC: > 250 µg/mL
[3]
  MIC: 125 µg/mL (≈ 371 µM)

## Nc1ccc(NS(=O)(=O)c2cc(Cl)cc(Cl)c2)cc1
[2]
  MIC: > 250 µg/mL
[3]
  MIC: > 250 µg/mL

## COc1ccc(NS(=O)(=O)c2ccc(C(=O)O)cc2)cc1
[1]
  Activity: inactive

## O=C(O)c1ccc(S(=O)(=O)Nc2ccc(I)cc2)cc1
[1]
  Activity: inactive

## Cc1cc(C)cc(NS(=O)(=O)c2ccc([N+](=O)[O-])cc2)c1
[1]
  Activity: inactive

## O=S(=O)(Nc1cc(F)ccc1F)c1cc(C(F)(F)F)cc(C(F)(F)F)c1
[2]
  MIC: 15.6 µg/mL (≈ 38.5 µM)
[3]
  MIC: 62.5 µg/mL (≈ 154 µM)

## Cl.Nc1ccc(S(=O)(=O)Nc2cc(C(F)(F)F)cc(C(F)(F)F)c2)cc1
[1]
  inhibition zone (IZ): 1 mm

## Cl.O=[N+]([O-])c1ccc(S(=O)(=O)Nc2cc(C(F)(F)F)cc(C(F)(F)F)c2)cc1
[1]
  inhibition zone (IZ): >20 mm

## O=S(=O)(Nc1ccc(F)c(F)c1)c1cc(C(F)(F)F)cc(C(F)(F)F)c1
[2]
  MIC: 3.9 µg/mL (≈ 9.62 µM)
[3]
  MIC: 7.8 µg/mL (≈ 19.2 µM)

## Cc1ccc(S(=O)(=O)Nc2cc(Cl)cc(Cl)c2)cc1
[2]
  MIC: 125 µg/mL (≈ 395 µM)
[3]
  MIC: 62.5 µg/mL (≈ 198 µM)

## O=S(=O)(Nc1cc(C(F)(F)F)cc(C(F)(F)F)c1)c1ccc(Cl)cc1
[1]
  inhibition zone (IZ): 15 mm
[2]
  MIC: 7.8 µg/mL (≈ 19.3 µM)
[3]
  MIC: 7.8 µg/mL (≈ 19.3 µM)

## COc1ccc(NS(=O)(=O)c2ccc(NS(C)(=O)=O)cc2)cc1
[1]
  Activity: inactive

## COc1ccc(S(=O)(=O)Nc2cc(C(F)(F)F)cc(C(F)(F)F)c2)cc1
[1]
  inhibition zone (IZ): 1 mm
[2]
  MIC: 62.5 µg/mL (≈ 157 µM)
[3]
  MIC: 62.5 µg/mL (≈ 157 µM)

## O=S(=O)(Nc1cc(Cl)cc(Cl)c1)c1ccc(C(F)(F)F)cc1
[2]
  MIC: 15.6 µg/mL (≈ 42.1 µM)
[3]
  MIC: 7.8 µg/mL (≈ 21.1 µM)

## O=S(=O)(Nc1cc(Cl)nc(Cl)c1)c1cc(Cl)cc(Cl)c1
[2]
  MIC: 15.6 µg/mL (≈ 41.9 µM)
[3]
  MIC: 7.8 µg/mL (≈ 21 µM)

## O=[N+]([O-])c1ccc(S(=O)(=O)Nc2ccc(C(F)(F)F)cc2)cc1
[1]
  Activity: inactive

## Cc1cc(C)cc(NS(=O)(=O)c2ccc(NS(C)(=O)=O)cc2)c1
[1]
  Activity: inactive

## Nc1ccc(S(=O)(=O)Nc2ccc(I)cc2)cc1
[1]
  Activity: inactive

## O=S(=O)(Nc1c(Cl)cccc1Cl)c1cc(C(F)(F)F)cc(C(F)(F)F)c1
[2]
  MIC: > 250 µg/mL
[3]
  MIC: > 250 µg/mL

## O=[N+]([O-])c1ccc(NS(=O)(=O)c2cc(C(F)(F)F)cc(C(F)(F)F)c2)cc1
[2]
  MIC: 7.8 µg/mL (≈ 18.8 µM)
[3]
  MIC: 7.8 µg/mL (≈ 18.8 µM)

## COc1ccc(NS(=O)(=O)c2cc(Cl)cc(Cl)c2)cc1
[2]
  MIC: 125 µg/mL (≈ 376 µM)
[3]
  MIC: 125 µg/mL (≈ 376 µM)

## O=S(=O)(Nc1ccc(Cl)cc1Cl)c1cc(C(F)(F)F)cc(C(F)(F)F)c1
[2]
  MIC: > 250 µg/mL
[3]
  MIC: > 250 µg/mL

## Cc1ccc(NS(=O)(=O)c2cc(Cl)cc(Cl)c2)cc1
[2]
  MIC: > 250 µg/mL
[3]
  MIC: 62.5 µg/mL (≈ 198 µM)

## Cc1cccc(NS(=O)(=O)c2ccc(N)cc2)c1
[1]
  Activity: inactive

## CN(c1cc(C(F)(F)F)cc(C(F)(F)F)c1)S(=O)(=O)c1cc(Cl)cc(Cl)c1
[2]
  MIC: > 250 µg/mL
[3]
  MIC: > 250 µg/mL

## O=[N+]([O-])c1ccc(S(=O)(=O)Nc2cc(Cl)cc(Cl)c2)cc1
[2]
  MIC: > 250 µg/mL
[3]
  MIC: 62.5 µg/mL (≈ 180 µM)

## Nc1ccc(S(=O)(=O)Nc2ccc(Cl)cc2)cc1
[1]
  Activity: inactive

## O=[N+]([O-])c1ccc(NS(=O)(=O)c2cc(Cl)cc(Cl)c2)cc1
[2]
  MIC: 7.8 µg/mL (≈ 22.5 µM)
[3]
  MIC: 15.6 µg/mL (≈ 44.9 µM)

## O=S(=O)(Nc1ccc(C(F)(F)F)cn1)c1cc(Cl)cc(Cl)c1
[2]
  MIC: > 250 µg/mL
[3]
  MIC: > 250 µg/mL

## O=S(=O)(Nc1cc(C(F)(F)F)cc(C(F)(F)F)c1)c1cc(Cl)cc(Cl)c1
[2]
  MIC: 0.5 µg/mL (≈ 1.14 µM)
[3]
  MIC: 1 µg/mL (≈ 2.28 µM)

## O=S(=O)(Nc1cc(Cl)nc(Cl)c1)c1cc(C(F)(F)F)cc(C(F)(F)F)c1
[2]
  MIC: 15.6 µg/mL (≈ 35.5 µM)
[3]
  MIC: 7.8 µg/mL (≈ 17.8 µM)

## O=S(=O)(Nc1cc(C(F)(F)F)cc(C(F)(F)F)c1)c1ccc(F)cc1
[2]
  MIC: 15.6 µg/mL (≈ 40.3 µM)
[3]
  MIC: 62.5 µg/mL (≈ 161 µM)

## O=S(=O)(Nc1cccc(C(F)(F)F)c1)c1cc(Cl)cc(Cl)c1
[2]
  MIC: 125 µg/mL (≈ 338 µM)
[3]
  MIC: 62.5 µg/mL (≈ 169 µM)

## CS(=O)(=O)Nc1ccc(S(=O)(=O)Nc2ccc(C(F)(F)F)cc2)cc1
[1]
  Activity: inactive

## O=S(=O)(Nc1c(F)cccc1F)c1cc(C(F)(F)F)cc(C(F)(F)F)c1
[2]
  MIC: > 250 µg/mL
[3]
  MIC: > 250 µg/mL

## O=S(=O)(Nc1ccc(F)cc1F)c1cc(C(F)(F)F)cc(C(F)(F)F)c1
[2]
  MIC: > 250 µg/mL
[3]
  MIC: > 250 µg/mL

## O=S(=O)(Nc1cc(Cl)cc(Cl)c1)c1ccc(Cl)cc1
[2]
  MIC: 31.3 µg/mL (≈ 93 µM)
[3]
  MIC: 62.5 µg/mL (≈ 186 µM)

## O=S(=O)(Nc1ccc(C(F)(F)F)cc1)c1cc(C(F)(F)F)cc(C(F)(F)F)c1
[2]
  MIC: 7.8 µg/mL (≈ 17.8 µM)
[3]
  MIC: 3.9 µg/mL (≈ 8.92 µM)

## CS(=O)(=O)Nc1ccc(S(=O)(=O)Nc2ccc(Cl)cc2)cc1
[1]
  inhibition zone (IZ): 0 mm

## Cc1ccc(NS(=O)(=O)c2ccc([N+](=O)[O-])cc2)cc1
[1]
  Activity: inactive

## Cc1ccccc1NS(=O)(=O)c1ccc(C(=O)O)cc1
[1]
  Activity: inactive

## Cc1cc(C)cc(NS(=O)(=O)c2ccc(N)cc2)c1
[1]
  Activity: inactive

## CN[C@H](CC(C)C)C(=O)N[C@H]1C(=O)N[C@@H](CC(N)=O)C(=O)N[C@H]2C(=O)N[C@H]3C(=O)N[C@H](C(=O)N[C@H](C(=O)O)c4cc(O)cc(O)c4-c4cc3ccc4O)[C@H](O)c3ccc(c(Cl)c3)Oc3cc2cc(c3O[C@@H]2O[C@H](CO)[C@@H](O)[C@H](O)[C@H]2O[C@H]2C[C@](C)(N)[C@H](O)[C@H](C)O2)Oc2ccc(cc2Cl)[C@H]1O [VANCOMYCIN]
[3]
  MIC: 125 µg/mL (≈ 86.3 µM)

## CS(=O)(=O)Nc1ccc(S(=O)(=O)Nc2ccccc2)cc1
[1]
  Activity: inactive

## O=S(=O)(Nc1cccc(F)c1F)c1cc(C(F)(F)F)cc(C(F)(F)F)c1
[2]
  MIC: 15.6 µg/mL (≈ 38.5 µM)
[3]
  MIC: 62.5 µg/mL (≈ 154 µM)

## Nc1ccc(S(=O)(=O)Nc2ccccc2)cc1
[1]
  Activity: inactive
